Reference: ChEMBL document CHEMBL1649111, “Restoration of susceptibility of intracellular methicillin-resistant Staphylococcus aureus to beta-lactams: comparison of strains, cells, and antibiotics” (Antimicrob Agents Chemother, 2008)

Tested on: Staphylococcus aureus
Assay: Antimicrobial activity against beta-lactamase negative methicillin-susceptible Staphylococcus aureus ATCC 25923 infected in human THP-1 cells assessed as increase in bacterial count from original inoculum at low compound concentration after 24 hrs at pH 5.5
Assay type: functional
Outline: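 MSSA ATCC 25923 phagocytized by unactivated THP-1 macrophages; extracellular antibiotic from about 0.01× to 100× the broth MIC at pH 5.5, with gentamicin 0.5 mg/liter to block extracellular growth. CFU per mg cell protein counted at 24 h vs. original inoculum (n = 3). A Hill equation (slope factor 1) gives Emin/Emax, extrapolated to infinitely low/high concentration. Static concentration is read by graphical interpolation.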

Cc1onc(-c2ccccc2Cl)c1C(=O)N[C@@H]1C(=O)N2[C@@H]1SC(C)(C)[C@@H]2C(=O)O [CLOXACILLIN]
log10cfu: 1.96
